In ChEMBL document CHEMBL3232843, “Novel pyrrolidine diketopiperazines selectively inhibit melanoma cells via induction of late-onset apoptosis” (J Med Chem, 2014) one finds inhibition, cytotoxicity and IC50 data, which are given here for 9 compounds.

By inhibition is commonly meant how much of the control response was suppressed. As a reminder, the IC50 is the concentration at which inhibition is half-maximal. A low value points to inhibition by little substance.

Series [1] concerns M14. Put plainly: Cytotoxicity against human M14 cells at 100 uM after 72 hrs by CellTiter-Glo luminescence assay. Particulars: M14, 72 h. It counts as functional. Summed up: (§1)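 1250 cells per well in serum-free medium (F12 for CHO-K1 and A549, DMEM for M14). Compounds given as 10-point 1:3 serial dilutions from a 300 µM stock, plus a gefitinib control. Incubated 72 h at 37 °C, 5% CO2. CellTiter-Glo added for 15 min at room temperature, then luminescence read. Viability normalized to media-only wells (0%) and 1% DMSO wells (100%). Run in triplicate.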

The test system of series [2] is A549. Put plainly: Cytotoxicity against human A549 cells at 100 uM after 72 hrs by CellTiter-Glo luminescence assay. It counts as functional. Particulars: A549, 72 h. Summed up:
as §1

Series [3] in a line: Cytotoxicity against CHOK1 cells at 100 uM after 72 hrs by CellTiter-Glo luminescence assay. The series is classed as cell-based, Cricetulus griseus. Particulars: chinese hamster, CHO-K1 cells; read-out: INH. The method, boiled down: as §1
A general note: Cellular ATP, detected with luciferase, serves as a proxy for viable cell number.

Series [4] has as its system A549. The series can be described thus: Cytotoxicity against human A549 cells after 72 hrs by CellTiter-Glo luminescence assay. It counts as functional, cell-based. Particulars: A549, 72 h. The method, boiled down: as §1
The test system of series [5] is M14. The series can be described thus: Cytotoxicity against human M14 cells after 72 hrs by CellTiter-Glo luminescence assay. The series is classed as functional, cell-based. Particulars: M14, 72 h. Summed up: as §1
Series [6] is described as follows: Cytotoxicity against CHOK1 cells after 72 hrs by CellTiter-Glo luminescence assay. The series is classed as cell-based. Particulars: Cricetulus griseus, CHO-K1, 72 h. The method, boiled down:
as §1

In the case of `CCC[C@@H]1CNC(=O)C(=O)N1C[C@@H]1CCCN1C[C@@H](Cc1ccc(O)cc1)N1C[C@@H](Cc2ccc(O)cc2)N(CC(CC)c2ccccc2)C(=O)C1=O` (stereo not given in full), the results for the inhibition at 100 µM in series [1] and in series [2] were 14% and 8%, respectively. For the same compound, the cytotoxicity at 72 h, 100 µM in series [3] is 59%.
Take `CCC[C@@H]1CNC(=O)C(=O)N1C[C@@H]1CCCN1C[C@H](Cc1ccc(O)cc1)N1C[C@@H](Cc2ccc(O)cc2)N(CC(CC)c2ccccc2)C(=O)C1=O` (stereo not given in full): the cytotoxicity at 72 h, 100 µM in series [3] worked out at 0%.
In the case of `CCC[C@@H]1CNC(=O)C(=O)N1C[C@@H]1CCCN1C[C@H](Cc1ccc(O)cc1)N1C[C@@H](Cc2ccc(O)cc2)N(CC2CCCC2)C(=O)C1=O`, the inhibition at 100 µM in series [1] came out at 3%; in series [2] it was 5%. Moreover, in series [3], the cytotoxicity at 72 h, 100 µM was found to be 7%.
The matching figures for `CCC[C@@H]1CNC(=O)C(=O)N1C[C@@H]1CCCN1C[C@H](Cc1ccc(O)cc1)N1C[C@H](Cc2ccc(O)cc2)N(CC2CCCC2)C(=O)C1=O`: 15%, 0% and 7%.
The matching figures for `CCC[C@@H]1CNC(=O)C(=O)N1C[C@@H]1CCCN1C[C@H](Cc1ccc(O)cc1)N1C[C@H](Cc2ccc(O)cc2)N(CC(CC)c2ccccc2)C(=O)C1=O` (stereo not given in full): 10%, 0% and 27%.
In the same order, the values of `CCC[C@@H]1CNC(=O)C(=O)N1C[C@@H]1CCCN1C[C@@H](Cc1ccc(O)cc1)N1C[C@H](Cc2ccc(O)cc2)N(CC2CCCC2)C(=O)C1=O` are 23%, 16% and 19%.
Consider `CCC[C@H]1CNC(=O)C(=O)N1C[C@@H]1CCCN1C[C@@H](CC1CCCCC1)N1C[C@H](Cc2ccc(O)cc2)N(CCC23CC4CC(CC(C4)C2)C3)C(=O)C1=O`, for which the IC50 in series [4], in series [5] and in series [6] was above 50 µM throughout.
Take `CCC[C@@H]1CNC(=O)C(=O)N1C[C@@H]1CCCN1C[C@@H](Cc1ccc(O)cc1)N1C[C@@H](Cc2ccc(O)cc2)N(CC2CCCC2)C(=O)C1=O`: the inhibition at 100 µM stood at 25% in series [1] and 14% in series [2]. The cytotoxicity at 72 h, 100 µM in series [3] came to 11%.
With `CCC[C@@H]1CNC(=O)C(=O)N1C[C@@H]1CCCN1C[C@@H](Cc1ccc(O)cc1)N1C[C@H](Cc2ccc(O)cc2)N(CC(CC)c2ccccc2)C(=O)C1=O` (stereo not given in full), the figures for the inhibition at 100 µM in series [1] and in series [2] were 7% and 4%, respectively. Besides, in series [3], the cytotoxicity at 72 h, 100 µM came to 48%.
